In ChEMBL document CHEMBL3763112, “Novel leucine ureido derivatives as aminopeptidase N inhibitors. Design, synthesis and activity evaluation” (Eur J Med Chem, 2016):
Activity calls are given as the source filed them. The rule behind the calls is not given here.

Key:
[1] = target: Histone deacetylase (HDAC1 and HDAC2) (Homo sapiens, UniProt Q13547+Q92769); test: Inhibition of HDAC1/HDAC2 in human HeLa cells nuclear extract preincubated for 5 mins before Boc-Lys (acetyl)-AMC substrate addition for 30 mins by microplate reader analysis; assay type: cell-based
[2] = target: T1, Aminopeptidase N (Sus scrofa, UniProt P15145); test: Inhibition of APN in porcine kidney microsomes preincubated for 5 mins before L-leu-p-nitroanilide substrate addition for 30 mins by plate reader analysis
T1 sequence (P15145 whole entry): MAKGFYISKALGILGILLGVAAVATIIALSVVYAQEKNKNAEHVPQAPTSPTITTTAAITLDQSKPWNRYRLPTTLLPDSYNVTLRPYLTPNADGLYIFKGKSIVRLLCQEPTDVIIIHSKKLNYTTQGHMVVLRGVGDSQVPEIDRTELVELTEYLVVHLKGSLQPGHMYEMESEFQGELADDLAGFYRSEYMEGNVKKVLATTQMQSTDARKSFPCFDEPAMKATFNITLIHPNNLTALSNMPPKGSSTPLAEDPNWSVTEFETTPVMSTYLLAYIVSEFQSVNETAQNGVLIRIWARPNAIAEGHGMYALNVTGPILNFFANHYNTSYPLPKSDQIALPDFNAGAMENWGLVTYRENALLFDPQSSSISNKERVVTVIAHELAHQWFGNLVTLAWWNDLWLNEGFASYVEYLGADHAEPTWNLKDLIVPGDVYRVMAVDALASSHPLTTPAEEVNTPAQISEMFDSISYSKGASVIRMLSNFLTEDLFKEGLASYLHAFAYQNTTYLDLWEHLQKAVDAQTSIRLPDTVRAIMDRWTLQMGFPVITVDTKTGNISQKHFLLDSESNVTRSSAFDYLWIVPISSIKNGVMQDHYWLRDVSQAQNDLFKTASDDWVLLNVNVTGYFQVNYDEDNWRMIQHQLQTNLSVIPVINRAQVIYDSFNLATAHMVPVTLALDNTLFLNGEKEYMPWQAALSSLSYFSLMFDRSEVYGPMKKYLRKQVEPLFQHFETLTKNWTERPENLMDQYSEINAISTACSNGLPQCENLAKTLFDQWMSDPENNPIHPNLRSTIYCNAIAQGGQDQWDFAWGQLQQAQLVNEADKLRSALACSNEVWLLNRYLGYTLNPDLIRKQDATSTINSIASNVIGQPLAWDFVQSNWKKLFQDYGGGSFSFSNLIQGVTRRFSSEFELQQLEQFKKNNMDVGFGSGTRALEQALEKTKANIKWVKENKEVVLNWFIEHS

[3] = system: ES2; test: Antiinvasive activity against human ES2 cells assessed as reduction in cell invasion at 150 uM after 8 hrs by crystal violet staining based Matrigel assay; assay type: functional
Summary of the method: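 Matrigel-coated transwell chambers rehydrated 2 h in RPMI-1640 + 1% FBS; lower chamber RPMI-1640 + 10% FBS. Compounds in 1% FBS medium added to the upper chamber with ES-2 cells (1 × 10^5/well) at the same time; invasion 8 h at 37 °C. Non-invaded cells swabbed off; remaining cells fixed, stained with 0.1% crystal violet, counted in five random fields (×100) per insert; mean of three independent experiments.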

[4] = system: H22; test: Antimetastasis activity against mouse H22 cells implanted in mouse assessed as inhibition of tumour growth at 80 mg/kg/day, po administered 6 days/week for 2 weeks; assay type: functional
Summary of the method: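 H22 tumour cells given to mice via the caudal vein; animals randomly divided into 3 groups. Control received the same volume of excipient; the other groups received inhibitor orally at 80 mg/kg/day, 6 days/week for 2 weeks.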

[5] = target: Aminopeptidase N (Homo sapiens, UniProt P15144); test: Inhibition of APN in human ES2 cells preincubated for 5 mins before L-leu-p-nitroanilide substrate addition for 1 hr by photometry; assay type: cell-based
Sequence of Aminopeptidase N (Homo sapiens, UniProt P15144) (P15144 whole entry): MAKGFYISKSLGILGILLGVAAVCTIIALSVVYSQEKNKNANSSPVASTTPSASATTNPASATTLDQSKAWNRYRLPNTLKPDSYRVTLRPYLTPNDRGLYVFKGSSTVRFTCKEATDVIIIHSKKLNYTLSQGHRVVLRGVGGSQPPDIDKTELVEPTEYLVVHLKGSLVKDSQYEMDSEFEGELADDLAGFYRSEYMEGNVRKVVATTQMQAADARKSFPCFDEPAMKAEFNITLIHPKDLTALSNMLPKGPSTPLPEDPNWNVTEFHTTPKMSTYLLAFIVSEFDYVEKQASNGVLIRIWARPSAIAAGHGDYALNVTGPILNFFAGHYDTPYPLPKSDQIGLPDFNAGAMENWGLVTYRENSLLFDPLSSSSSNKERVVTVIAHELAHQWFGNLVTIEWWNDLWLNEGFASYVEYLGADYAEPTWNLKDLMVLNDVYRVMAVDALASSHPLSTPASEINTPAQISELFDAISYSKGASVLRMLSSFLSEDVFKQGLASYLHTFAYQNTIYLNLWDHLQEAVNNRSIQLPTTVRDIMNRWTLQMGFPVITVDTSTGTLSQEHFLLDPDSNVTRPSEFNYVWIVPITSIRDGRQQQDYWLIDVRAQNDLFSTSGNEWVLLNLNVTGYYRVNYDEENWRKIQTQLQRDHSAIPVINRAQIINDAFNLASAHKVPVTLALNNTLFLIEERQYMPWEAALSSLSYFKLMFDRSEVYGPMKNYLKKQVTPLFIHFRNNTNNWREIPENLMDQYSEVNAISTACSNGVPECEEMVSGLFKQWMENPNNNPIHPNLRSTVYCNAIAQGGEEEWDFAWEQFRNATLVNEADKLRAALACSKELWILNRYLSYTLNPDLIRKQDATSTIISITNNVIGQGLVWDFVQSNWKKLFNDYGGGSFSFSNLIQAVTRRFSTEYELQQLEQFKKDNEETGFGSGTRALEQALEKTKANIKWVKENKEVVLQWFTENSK
Summary of the method: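 ES-2 ovarian clear cell carcinoma cell suspension (1 × 10^5 cells/well) used as the APN source in 10 mM PBS pH 7.4; inhibitors in buffer with 0.2% DMSO final. Pre-incubation 5 min at room temperature, then L-Leu-p-nitroanilide added, 1 h at 37 °C. Supernatant after centrifugation read by UV-Vis spectrophotometry; IC50 from regression of concentration/inhibition-rate data.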

SMILES | IC50 [1] [nM] | IC50 [2] [nM] | IC50 [5] [nM] | inhibition [3] | inhibition in vivo at 80 mg/kg/day [4] [%]
CC(C)C[C@H](NC(=O)NCc1ccc(F)c(F)c1)C(=O)NO | > 100000 | 420 |  |  | 
Cc1cccc(CNC(=O)N[C@@H](CC(C)C)C(=O)NO)c1C | > 100000 | 70 |  |  | 
CC(C)C[C@H](NC(=O)[C@@H](O)[C@H](N)Cc1ccccc1)C(=O)O [UBENIMEX] | > 100000 |  |  | Active | 75.9
COc1ccc(CNC(=O)N[C@@H](CC(C)C)C(=O)NO)c(OC)c1 | > 100000 | 460 |  |  | 
CC(C)C[C@H](NC(=O)Nc1ccccc1)C(=O)NO | > 100000 |  |  |  | 
CC(C)C[C@H](NC(=O)NCc1ccc(F)cc1F)C(=O)NO | > 100000 | 330 |  |  | 
Cc1ccc(CNC(=O)N[C@@H](CC(C)C)C(=O)NO)cc1C | > 100000 | 440 |  |  | 
CCc1cccc(CC)c1NC(=O)N[C@@H](CC(C)C)C(=O)NO | > 100000 | 30 | 280 | Active | 
Cc1ccc(NC(=O)N[C@@H](CC(C)C)C(=O)NO)c(C)c1 | > 100000 | 180 |  |  | 
Cc1cccc(C)c1NC(=O)N[C@@H](CC(C)C)C(=O)NO | > 100000 | 20 | 120 | Active | 91.7

Further lines, with some results ahead:

IC50 [1] [nM] | IC50 [2] [nM] | IC50 [5] [nM] | SMILES | inhibition [3] | inhibition in vivo at 80 mg/kg/day [4] [%]
> 100000 | 690 |  | CC(C)C[C@H](NC(=O)NCc1c(F)cccc1F)C(=O)NO |  | 
> 100000 | 90 |  | Cc1ccc(NC(=O)N[C@@H](CC(C)C)C(=O)NO)cc1Cl |  | 
> 100000 | 340 |  | CC(C)C[C@H](NC(=O)Nc1ccc(F)cc1F)C(=O)NO |  | 
> 100000 | 420 |  | COc1ccc(NC(=O)N[C@@H](CC(C)C)C(=O)NO)cc1F |  | 
> 100000 | 460 |  | COc1ccc(NC(=O)N[C@@H](CC(C)C)C(=O)NO)c(OC)c1 |  | 
> 100000 | 50 |  | CC(C)C[C@H](NC(=O)Nc1c(C(C)C)cccc1C(C)C)C(=O)NO |  | 
> 100000 | 560 |  | CC(C)C[C@H](NC(=O)Nc1ccc(Cl)cc1Cl)C(=O)NO |  | 
> 100000 | 80 |  | Cc1cc(C)c(NC(=O)N[C@@H](CC(C)C)C(=O)NO)c(C)c1 |  | 
> 100000 | 230 |  | CC(C)C[C@H](NC(=O)Nc1c(F)cccc1F)C(=O)NO |  | 
> 100000 | 580 |  | CC(C)C[C@H](NC(=O)NCc1c(Cl)cccc1Cl)C(=O)NO |  | 
